In ChEMBL document CHEMBL1287677, “Antimalarial histone deacetylase inhibitors containing cinnamate or NSAID components” (Bioorg Med Chem Lett, 2010):
Active and inactive are the calls of the source. No cut-off for these calls is given here.

Columns and labels:
Plasmodium falciparum = test: Antimalarial activity against drug-sensitive ring-stage Plasmodium falciparum 3D7 infected in human O+ erythrocytes assessed as inhibition of parasite growth by [3H]hypoxanthine incorporation assay; type: functional, organism-based
[1] = Selectivity index, ratio of IC50 for human HeLa cells to IC50 for drug-sensitive ring-stage Plasmodium falciparum 3D7; type: toxicity, cell-based; conditions: read-out: Selectivity Index
[2] = Selectivity index, ratio of IC50 for human NFF to IC50 for drug-sensitive ring-stage Plasmodium falciparum 3D7
In short: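 Ratio computed as NFF IC50 divided by 3D7 IC50. Each IC50 is the mean of three experiments.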

[3] = biological target: T1, Histone deacetylase (Plasmodium falciparum 3D7) (UniProt Q7K6A1); test: Inhibition of trophozoite stage of Plasmodium falciparum 3D7 HDAC1 in infected-human erythrocytes assessed as histone H4 hyperacetylation at 20 to 100 nM after 3.5 hrs by Western blot analysis; type: cell-based
T1 sequence (whole entry): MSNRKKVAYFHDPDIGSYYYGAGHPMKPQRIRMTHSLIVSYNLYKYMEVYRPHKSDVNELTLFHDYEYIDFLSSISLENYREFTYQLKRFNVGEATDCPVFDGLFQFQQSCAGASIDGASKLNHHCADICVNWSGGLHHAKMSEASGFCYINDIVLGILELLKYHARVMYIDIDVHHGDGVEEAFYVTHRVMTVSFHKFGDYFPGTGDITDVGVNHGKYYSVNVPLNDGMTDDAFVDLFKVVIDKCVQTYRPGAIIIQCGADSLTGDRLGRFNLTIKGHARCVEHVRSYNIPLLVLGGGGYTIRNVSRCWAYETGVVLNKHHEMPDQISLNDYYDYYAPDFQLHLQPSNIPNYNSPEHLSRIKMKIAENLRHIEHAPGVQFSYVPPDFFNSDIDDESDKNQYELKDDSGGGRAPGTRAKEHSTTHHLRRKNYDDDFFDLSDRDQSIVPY
In short: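 P. falciparum 3D7-infected erythrocytes exposed to 20 and 100 nM compound for 3.5 h. Vehicle controls (0.1% DMSO) sampled at start and at 3.5 h. Total protein extracted and run on 15% SDS–PAGE. Histone H4 hyperacetylation read by Western blot with polyclonal anti-tetra-acetyl histone H4 antiserum. Loading checked by Coomassie staining of a matched gel.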

NFF = test: Cytotoxicity against human NFF after 96 hrs by sulforhodamine B assay; type: cell-based
Histone deacetylase = biological target: T2, Histone deacetylase (Plasmodium falciparum 3D7, UniProt Q7K6A1); test: (§1) Inhibition of Plasmodium falciparum 3D7 HDAC1 in infected-human erythrocytes assessed as histone H4 hyperacetylation after 1.5 hrs by SDS-PAGE analysis; type: cell-based
T2 sequence (Q7K6A1 whole entry): T1 sequence (whole entry)

[4] = biological target: T1, Histone deacetylase (Plasmodium falciparum 3D7); test: as §1; type: cell-based

| SMILES | IC50 (Plasmodium falciparum) [nM] | IC90 (Plasmodium falciparum) [nM] | other results |
| --- | --- | --- | --- |
| CC1=C(CC(=O)N[C@@H](CCCCCC(=O)NO)C(=O)Nc2cccc3cccnc23)c2cc(F)ccc2C1=Cc1ccc(S(C)=O)cc1 (stereo partly specified) | 35 | 35 | – |
| COc1ccc2[nH]c(C)c(CC(=O)N[C@@H](CCCCCC(=O)NO)C(=O)Nc3cccc4cccnc34)c2c1 | 13 | 22 | selectivity ratio [1]: 17; Selectivity Index [2]: 20; inhibition [3]: Active; IC50 (NFF): 260 nM |
| O=C(CCCCC[C@H](NC(=O)Cc1ccccc1Nc1c(Cl)cccc1Cl)C(=O)Nc1cccc2cccnc12)NO | 65 | 119 | – |
| O=C(/C=C/c1cccc(Br)c1)N[C@@H](CCCCCC(=O)NO)C(=O)Nc1cccc2cccnc12 | 50 | – | – |
| COc1ccc(/C=C/C(=O)N[C@@H](CCCCCC(=O)NO)C(=O)Nc2cccc3cccnc23)cc1OC | 34 | 61 | – |
| C[C@@H]1CC[C@H]2[C@@H](C)C(=O)O[C@@H]3O[C@@]4(C)CC[C@@H]1[C@]32OO4 | – | – | inhibition [3]: inactive |
| O=C(CCCCC[C@H](NC(=O)c1cc2ccccc2[nH]1)C(=O)Nc1cccc2cccnc12)NO | – | – | IC50 (Histone deacetylase): 78 nM; inhibition [4]: Dose-dependent effect |
| CCCCOc1ccc(/C=C/C(=O)N[C@@H](CCCCCC(=O)NO)C(=O)Nc2cccc3cccnc23)cc1 | 184 | 373 | – |
| O=C(/C=C/c1ccc(Oc2ccccc2)cc1)N[C@@H](CCCCCC(=O)NO)C(=O)Nc1cccc2cccnc12 | 156 | – | – |
| COc1ccc2cc([C@H](C)C(=O)N[C@@H](CCCCCC(=O)NO)C(=O)Nc3cccc4cccnc34)ccc2c1 | 14 | 24 | selectivity ratio [1]: 17; Selectivity Index [2]: 12; inhibition [3]: Active; IC50 (NFF): 169 nM |
| CN(C)c1ccc(C(=O)N[C@@H](CCCCCC(=O)NO)C(=O)Nc2ccccc2Cc2ccccc2)cc1 | 5 | – | inhibition [3]: Active |
| CN(C)c1ccc(C(=O)N[C@@H](CCCCCC(=O)NO)C(=O)Nc2cccc3ccccc23)cc1 | 21 | – | – |
| CN(C)c1ccc(C(=O)N[C@@H](CCCCCC(=O)NO)C(=O)Nc2cccc3cccnc23)cc1 | – | – | selectivity ratio [1]: 17; Selectivity Index [2]: 30 |
| CC(C)CCOc1cccc(/C=C/C(=O)N[C@@H](CCCCCC(=O)NO)C(=O)Nc2cccc3cccnc23)c1 | > 1000 | > 1000 | – |
| COc1ccc(CCNC(=O)[C@H](CCCCCC(=O)NO)NC(=O)c2ccc(N(C)C)cc2)cc1OC | 101 | – | – |
| COc1cc(/C=C/C(=O)N[C@@H](CCCCCC(=O)NO)C(=O)Nc2cccc3cccnc23)cc(OC)c1O | 14 | 26 | – |
| CC(C)CCOc1ccc(/C=C/C(=O)N[C@@H](CCCCCC(=O)NO)C(=O)Nc2cccc3cccnc23)cc1 | 217 | 536 | – |
| Cc1cccc(Nc2ccccc2C(=O)N[C@@H](CCCCCC(=O)NO)C(=O)Nc2cccc3cccnc23)c1C | 51 | 89 | – |
| O=C(/C=C/c1ccccc1)N[C@@H](CCCCCC(=O)NO)C(=O)Nc1cccc2cccnc12 | – | – | IC50 (Histone deacetylase): 87 nM; inhibition [4]: Dose-dependent effect |
| COc1cc(/C=C/C(=O)N[C@@H](CCCCCC(=O)NO)C(=O)Nc2cccc3cccnc23)cc(OC)c1OC | 52 | – | – |
| CC(C)c1ccc(NC(=O)[C@H](CCCCCC(=O)NO)NC(=O)c2ccc(N(C)C)cc2)cc1 | 22 | – | – |
| O=C(/C=C/c1ccc(OCc2ccc(Br)cc2)cc1)N[C@@H](CCCCCC(=O)NO)C(=O)Nc1cccc2cccnc12 | 357 | 687 | – |
| CC(C(=O)N[C@@H](CCCCCC(=O)NO)C(=O)Nc1cccc2cccnc12)c1ccc(-c2ccccc2)c(F)c1 (stereo partly specified) | 42 | 76 | – |
| O=C(/C=C/c1cccc(OC/C=C/c2ccccc2)c1)N[C@@H](CCCCCC(=O)NO)C(=O)Nc1cccc2cccnc12 | 400 | 805 | – |
| O=C(CCCCC[C@H](NC(=O)c1ccccc1O)C(=O)Nc1cccc2cccnc12)NO | 115 | 214 | – |
| O=C(/C=C/c1ccc(OC/C=C/c2ccccc2)cc1)N[C@@H](CCCCCC(=O)NO)C(=O)Nc1cccc2cccnc12 | 453 | 827 | – |
| O=C(/C=C/c1ccco1)N[C@@H](CCCCCC(=O)NO)C(=O)Nc1cccc2cccnc12 | 15 | 27 | – |
| Cc1ccc(C(=O)c2ccc(CC(=O)N[C@@H](CCCCCC(=O)NO)C(=O)Nc3cccc4cccnc34)n2C)cc1 | 47 | 102 | – |
| CC(C(=O)N[C@@H](CCCCCC(=O)NO)C(=O)Nc1cccc2cccnc12)c1ccc(N2Cc3ccccc3C2=O)cc1 (stereo partly specified) | 32 | 65 | – |
| Cc1ccc(COc2ccc(/C=C/C(=O)N[C@@H](CCCCCC(=O)NO)C(=O)Nc3cccc4cccnc34)cc2)cc1 | 153 | 375 | – |
